Assays:
U373 MG = experiment: Growth inhibition of human U373 cells after 72 hrs by MTT assay; assay type: functional, U-373MG ATCC
Outline: (§1)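 Cells were grown in RPMI with 10% heat-inactivated fetal bovine serum, 4 mM glutamine, 100 μg/mL gentamicin and penicillin–streptomycin (200 units/mL and […]). They were cultured with compound for 72 h, then read by MTT colorimetric assay. GI50 is the concentration cutting growth by 50% relative to untreated control.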

SK-MEL-28 = experiment: Growth inhibition of human SK-MEL-28 cells after 72 hrs by MTT assay; assay type: functional; conditions: SK-MEL-28, 72 h; outline: as §1
MCF7 = experiment: Growth inhibition of human MCF7 cells after 72 hrs by MTT assay; assay type: functional; conditions: MCF7, 72 h; outline: as §1
B16-F10 = experiment: Growth inhibition of mouse B16F10 cells after 72 hrs by MTT assay; assay type: functional; conditions: B16-F10, 72 h; outline: as §1
Hs 683 = experiment: Growth inhibition of human Hs683 cells after 72 hrs by MTT assay; assay type: functional; conditions: Hs 683, 72 h; outline: as §1
A549 = experiment: Growth inhibition of human A549 cells after 72 hrs by MTT assay; assay type: functional; conditions: A549, 72 h; outline: as §1

Row | GI50 (SK-MEL-28) [µM] | GI50 (MCF7) [µM] | GI50 (B16-F10) [µM] | GI50 (A549) [µM] | Compound | GI50 (U373 MG) [µM] | GI50 (Hs 683) [µM]
1 | 42.7 | 30.3 | 5.7 | 18.5 | CC(C)=CCC/C(C)=C/CC/C(C)=C/C(=O)NC(=N)NC(=O)/C=C(\C)CC/C=C(\C)CCC=C(C)C | 9.2 | 6.8
2 | 24.2 | 23.4 | 7.5 | 23.4 | CC(C)=CCC/C(C)=C/CC/C(C)=C/C(=O)NC(=N)NC(=O)C=C(C)C | 15.7 | 8.3
3 | 20.1 | 22 | 9.2 | 13.7 | CC(C)=CCC/C(C)=C/CC/C(C)=C/C(=O)NC(=N)N | 21 | 10
4 | 57.3 | 51.2 | 18.9 | 38.9 | CC(C)=CCC/C(C)=C/CC/C(C)=C/C(=O)NC(=N)NC(=O)/C=C(\C)CCC=C(C)C | 35 | 37.4
5 | 56.3 | 52.2 | 17.1 | 76.5 | CC(C)=CCC/C(C)=C/C(=O)NC(=N)N | 46 | 39.4
6 | > 100 | > 100 | 92.8 | > 100 | CC(C)=CC(=O)NC(=N)N | > 100 | > 100
7 | 60.5 | 28.1 | 9.6 | 29.4 | C=C1CCCC(C)(C)[C@@H]1CC/C(C)=C/C(=O)NC(=N)NC(=O)C=C(C)C | 28.8 | 18.1
8 | 61.9 | 42.4 | 23.8 | 46.9 | CC(C)=CCC/C(C)=C/C(=O)NC(=N)NC(=O)/C=C(\C)CCC=C(C)C | 38.9 | 32.7
9 | > 100 | 59.7 | 21.3 | 75.6 | CC(C)=CC(=O)NC(=N)NC(=O)C=C(C)C | 45.6 | 60.3
10 | 53.4 | 41.5 | 25 | 37.4 | CC(C)=CCC/C(C)=C/C(=O)NC(=N)NC(=O)C=C(C)C | 36.2 | 31.5
11 | 3.2 | 4 | – | 1.7 | COc1cc([C@@H]2c3cc4c(cc3[C@@H](O[C@@H]3O[C@@H]5CO[C@@H](C)O[C@H]5[C@H](O)[C@H]3O)[C@H]3COC(=O)[C@H]23)OCO4)cc(OC)c1O [ETOPOSIDE] | 24.9 | 1.5

Source: ChEMBL document CHEMBL4118029, “Marine Terpenoid Diacylguanidines: Structure, Synthesis, and Biological Evaluation of Naturally Occurring Actinofide and Synthetic Analogues” (2017)
